Assay results published in PMC7781011 (Journal of Inflammation Research, 2020).

Key:
human 5-LOX = target: T1, human 5-LOX (Homo sapiens, UniProt P09917); assay: Circular dichroism, change in secondary structure; conditions: CD
T1 sequence (P09917 1-674): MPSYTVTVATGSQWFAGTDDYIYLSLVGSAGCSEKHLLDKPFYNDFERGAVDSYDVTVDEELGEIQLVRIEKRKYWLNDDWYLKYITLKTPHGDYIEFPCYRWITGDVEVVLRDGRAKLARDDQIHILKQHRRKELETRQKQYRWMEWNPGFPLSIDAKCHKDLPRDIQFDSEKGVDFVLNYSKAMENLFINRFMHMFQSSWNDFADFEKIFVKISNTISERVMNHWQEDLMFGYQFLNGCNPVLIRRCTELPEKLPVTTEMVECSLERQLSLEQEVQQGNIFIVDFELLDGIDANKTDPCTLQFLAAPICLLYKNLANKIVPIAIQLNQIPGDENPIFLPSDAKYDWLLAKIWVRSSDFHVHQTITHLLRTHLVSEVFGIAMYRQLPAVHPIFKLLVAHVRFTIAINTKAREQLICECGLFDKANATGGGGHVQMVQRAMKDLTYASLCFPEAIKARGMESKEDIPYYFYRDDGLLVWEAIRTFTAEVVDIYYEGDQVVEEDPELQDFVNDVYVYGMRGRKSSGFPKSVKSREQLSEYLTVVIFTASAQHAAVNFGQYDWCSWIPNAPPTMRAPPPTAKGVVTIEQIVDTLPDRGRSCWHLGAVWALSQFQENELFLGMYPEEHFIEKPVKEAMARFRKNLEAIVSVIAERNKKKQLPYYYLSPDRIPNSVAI
Summary of the method: (§1)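 Native and compound-treated (0.1–10 µM) enzymes in PBS pH 7.4 at final protein 200 µM. CD spectra corrected by subtracting buffer blanks. Percent change in secondary structure (α-helix, β-sheet) calculated with the CAPITO analysis server.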

[1] = system: CD68-positive inflammatory cell infiltration and TNF-α expression in paw tissue; assay: Immunofluorescence and immunoblot analysis of carrageenan-injected paw tissue; format: in vivo; conditions: rat, 400 ppm, compared to the untreated control
Summary of the method: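 Paw tissue: 4-µm FFPE sections, citrate pH 6.0 epitope retrieval (99°C, 30 min). Blocked with serum/BSA 40 min. Alexa700-CD68 (1:50) and TNF-α (1:100) overnight at 4°C, Alexa488 secondary for TNF-α. Confocal imaging, stained cells counted by image analysis. Immunoblot: 20 µg protein, 12% SDS-PAGE, PVDF. CD68 and TNF-α (1:100), HRP secondary, ECL, β-actin loading control.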

rat mPGES-1 = target: T2, rat mPGES-1 (Rattus norvegicus, UniProt Q9JHF3); assay: Binding assay using isothermal titration calorimetry
T2 sequence (Q9JHF3 1-153): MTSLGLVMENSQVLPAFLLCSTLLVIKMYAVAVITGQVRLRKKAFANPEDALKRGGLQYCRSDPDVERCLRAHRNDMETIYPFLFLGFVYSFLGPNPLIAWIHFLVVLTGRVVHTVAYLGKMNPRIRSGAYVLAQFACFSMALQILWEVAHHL
Summary of the method: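 Rat mPGES-1 isolated from vas deferens and seminal vesicles. Compound (up to 1 mM) and protein (1 mM) dissolved in PBS and degassed. Serial compound injections made into enzyme cell. KD derived by fitting the binding isotherm.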

human COX-2 = target: T3, human COX-2 (Homo sapiens, UniProt P35354); assay: Circular dichroism, change in secondary structure; conditions: CD, Human COX-2, LFA-9 10 µM
T3 sequence (P35354 18-604): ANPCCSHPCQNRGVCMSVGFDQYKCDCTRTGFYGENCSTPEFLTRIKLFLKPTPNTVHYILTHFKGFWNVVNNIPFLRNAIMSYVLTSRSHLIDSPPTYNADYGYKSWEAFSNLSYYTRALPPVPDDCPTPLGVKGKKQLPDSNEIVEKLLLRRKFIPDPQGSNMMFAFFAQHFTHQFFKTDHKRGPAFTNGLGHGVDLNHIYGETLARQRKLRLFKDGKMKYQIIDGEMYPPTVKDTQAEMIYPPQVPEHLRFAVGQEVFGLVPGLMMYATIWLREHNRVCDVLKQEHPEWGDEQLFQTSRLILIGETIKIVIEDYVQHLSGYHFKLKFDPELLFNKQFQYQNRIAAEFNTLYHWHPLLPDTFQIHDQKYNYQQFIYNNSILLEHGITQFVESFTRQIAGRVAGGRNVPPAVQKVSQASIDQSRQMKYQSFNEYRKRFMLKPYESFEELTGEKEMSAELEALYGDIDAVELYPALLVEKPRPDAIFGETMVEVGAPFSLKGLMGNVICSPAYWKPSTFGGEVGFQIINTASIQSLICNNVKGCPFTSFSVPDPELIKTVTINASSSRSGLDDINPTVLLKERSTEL
Summary of the method: as §1

[2] = In vitro metabolic stability in activated liver S9 fraction; format: in vitro ADME; conditions: mouse liver S9 fraction activated with NADPH, UDPGA, GSH, PAPS; 500 µM
Summary of the method: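 Mouse or rat liver S9 fraction isolated and activated with NADPH, UDPGA, GSH and PAPS before compound addition. Samples taken at 0, 15, 30, 45 and 60 min. Compound extracted with acetonitrile and quantified by reversed-phase HPLC with PDA detection. Percent remaining calculated from peak areas at 0 and 60 min.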

CC1(C)Cc2c(-c3ccccc3)c(-c3ccc(Cl)cc3)c(CC(=O)NCC(=O)O)n2C1 [LFA-9, 2-[[2-[2-(4-chlorophenyl)-6,6-dimethyl-1-phenyl-5,7-dihydropyrrolizin-3-yl]acetyl]amino]acetic acid]
unfolding of α-helix of 5-LOX (human 5-LOX; 5-LOX, LFA-9 at 0.1 µM): 8.7%
unfolding of β-sheets of 5-LOX (human 5-LOX; 5-LOX, LFA-9 at 0.1 µM): 1%
Change in Secondary Structure: unfolding in α-helix (human 5-LOX; Human 5-LOX, LFA-9 0.12 µM): 8.7%
Change in Secondary Structure: unfolding in β-sheets (human 5-LOX; Human 5-LOX, LFA-9 0.12 µM): 1%
CD68-positive inflammatory cell infiltration in paw tissue [1]: significantly decreased
expression of TNF-α in paw tissue [1]: significantly decreased
Kd (rat mPGES-1): 3.3 µM
Change in Secondary Structure (human COX-2): No change in secondary structure
LFA-9 remaining after 60-minutes incubation [2]: 96.1%
